# Assays:
# Type in all cases: functional
# Staphylococcus aureus [1] = assay: Antimicrobial activity against Staphylococcus aureus IFO 3060 at 100 ug/disc after 24 hrs by agar disc diffusion method
# In short: (§1)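 Agar disc diffusion: sterile 8 mm filter-paper discs moistened with compound solution in DMSO, placed on agar plates each pre-inoculated with one organism; plates held at 37 °C; growth inhibition zone diameter measured after 24 h (bacteria) or 48 h (C. albicans).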
# Bacillus subtilis [2] = assay: Antimicrobial activity against Bacillus subtilis IFO 3007 at 100 ug/disc after 24 hrs by agar disc diffusion method; in short: as §1
# Micrococcus luteus [3] = assay: Antimicrobial activity against Micrococcus luteus IFO 3232 at 100 ug/disc after 24 hrs by agar disc diffusion method; in short: as §1
# Escherichia coli [4] = assay: Antimicrobial activity against Escherichia coli IFO 3301 at 100 ug/disc after 24 hrs by agar disc diffusion method; in short: as §1
# Pseudomonas aeruginosa [5] = assay: Antimicrobial activity against Pseudomonas aeruginosa IFO 3448 at 100 ug/disc after 24 hrs by agar disc diffusion method; in short: as §1
# Staphylococcus aureus [6] = assay: Antimicrobial activity against Staphylococcus aureus IFO 3060 after 24 hrs by two fold serial dilution method
# Bacillus subtilis [7] = assay: Antimicrobial activity against Bacillus subtilis IFO 3007 after 24 hrs by two fold serial dilution method
# Micrococcus luteus [8] = assay: Antimicrobial activity against Micrococcus luteus IFO 3232 after 24 hrs by two fold serial dilution method
# Escherichia coli [9] = assay: Antimicrobial activity against Escherichia coli IFO 3301 after 24 hrs by two fold serial dilution method
# Pseudomonas aeruginosa [10] = assay: Antimicrobial activity against Pseudomonas aeruginosa IFO 3448 after 24 hrs by two fold serial dilution method
# Candida albicans = assay: Antifungal activity against Candida albicans IFO 0583 at 200 ug/disc after 48 hrs by agar disc diffusion method; conditions: IFO 0583, 48 h, read-out: DIZ; in short: as §1
# Staphylococcus aureus [11] = assay: Antimicrobial activity against Staphylococcus aureus IFO 3060 at 200 ug/disc after 24 hrs by agar disc diffusion method; conditions: IFO 3060, 24 h, read-out: DIZ; in short: as §1
# Bacillus subtilis [12] = assay: Antimicrobial activity against Bacillus subtilis IFO 3007 at 200 ug/disc after 24 hrs by agar disc diffusion method; conditions: IFO 3007, 24 h, read-out: DIZ; in short: as §1
# Micrococcus luteus [13] = assay: Antimicrobial activity against Micrococcus luteus IFO 3232 at 200 ug/disc after 24 hrs by agar disc diffusion method; conditions: IFO 3232, 24 h, read-out: DIZ; in short: as §1
# Escherichia coli [14] = assay: Antimicrobial activity against Escherichia coli IFO 3301 at 200 ug/disc after 24 hrs by agar disc diffusion method; conditions: IFO 3301, 24 h, read-out: DIZ; in short: as §1
# Pseudomonas aeruginosa [15] = assay: Antimicrobial activity against Pseudomonas aeruginosa IFO 3448 at 200 ug/disc after 24 hrs by agar disc diffusion method; conditions: IFO 3448, 24 h, read-out: DIZ; in short: as §1
Compound,zone of inhibition at 200 µg/disc (Candida albicans) [mm],zone of inhibition at 200 µg/disc (Staphylococcus aureus [11]) [mm],zone of inhibition at 200 µg/disc (Bacillus subtilis [12]) [mm],zone of inhibition at 200 µg/disc (Micrococcus luteus [13]) [mm],zone of inhibition at 200 µg/disc (Escherichia coli [14]) [mm],zone of inhibition at 200 µg/disc (Pseudomonas aeruginosa [15]) [mm],"MIC (Staphylococcus aureus [6]; IFO 3060, 24 h) [µg/mL]","MIC (Bacillus subtilis [7]; IFO 3007, 24 h) [µg/mL]",other results
GENTAMICIN SULFATE,–,–,–,–,–,–,–,–,inhibition zone (IZ) (Staphylococcus aureus [1]): 26 mm; inhibition zone (IZ) (Bacillus subtilis [2]): 25 mm; inhibition zone (IZ) (Micrococcus luteus [3]): 18 mm; inhibition zone (IZ) (Escherichia coli [4]): 20 mm; inhibition zone (IZ) (Pseudomonas aeruginosa [5]): 19 mm; MIC (Staphylococcus aureus [6]): 2 µg/mL; MIC (Bacillus subtilis [7]): 2 µg/mL; MIC (Micrococcus luteus [8]): 2 µg/mL; MIC (Escherichia coli [9]): 0.5 µg/mL; MIC (Pseudomonas aeruginosa [10]): 1 µg/mL
N#Cc1c(Sc2ccccc2)nc(SCc2ccc(Cl)cc2)nc1-c1ccccc1,< 10,12,14,12,< 10,< 10,–,–,–
COCCSc1nc(-c2ccccc2)c(C#N)c(=O)[nH]1,< 10,18,22,17,12,10,8,2,–
N#Cc1c(O)nc(SCc2ccc(Cl)cc2)nc1-c1ccccc1,< 10,20,19,19,14,12,8,8,"MIC (Micrococcus luteus [8]; IFO 3232, 24 h): 8 µg/mL"
Cc1cccc(Sc2nc(SCc3ccc(Cl)cc3)nc(-c3ccccc3)c2C#N)c1,< 10,< 10,< 10,< 10,< 10,< 10,–,–,–
CCOCCSc1nc(-c2ccccc2)c(C#N)c(=O)[nH]1,< 10,21,24,17,14,11,4,4,–
N#Cc1c(Nc2ccc(F)cc2)nc(SCc2ccc(Cl)cc2)nc1-c1ccccc1,< 10,16,18,19,< 10,< 10,2,1,"MIC (Micrococcus luteus [8]; IFO 3232, 24 h): 4 µg/mL"
N#Cc1c(-c2ccccc2)nc(SCc2ccc([N+](=O)[O-])o2)[nH]c1=O,11,33,28,24,22,21,0.5,1,"MIC (Micrococcus luteus [8]; IFO 3232, 24 h): 1 µg/mL; MIC (Escherichia coli [9]; IFO 3301, 24 h): 2 µg/mL; MIC (Pseudomonas aeruginosa [10]; IFO 3448, 24 h): 4 µg/mL"
CCSCCSc1nc(-c2ccccc2)c(C#N)c(=O)[nH]1,12,12,16,12,16,14,–,–,–
CSCCSc1nc(-c2ccccc2)c(C#N)c(=O)[nH]1,14,16,18,15,21,18,–,8,–
N#Cc1c(-c2ccccc2)nc(SCc2ccccc2)[nH]c1=O,< 10,16,17,16,< 10,< 10,–,–,–
N#Cc1c(-c2ccccc2)nc(SCc2ccc([N+](=O)[O-])cc2)[nH]c1=O,< 10,14,17,13,12,< 10,–,–,–
N#Cc1c(Cl)nc(SCc2ccc(Cl)cc2)nc1-c1ccccc1,12,24,26,18,16,14,–,–,–
Cc1ccc(Sc2nc(SCc3ccc(Cl)cc3)nc(-c3ccccc3)c2C#N)cc1,< 10,14,13,11,< 10,< 10,–,–,–
N#Cc1c(Nc2cccc(C(F)(F)F)c2)nc(SCc2ccc(Cl)cc2)nc1-c1ccccc1,< 10,14,14,11,< 10,< 10,–,–,–
N#Cc1c(-c2ccccc2)nc(SCOCc2ccccc2)[nH]c1=O,< 10,14,16,13,< 10,< 10,–,–,–
Cc1ccccc1Sc1nc(SCc2ccc(Cl)cc2)nc(-c2ccccc2)c1C#N,< 10,< 10,< 10,< 10,< 10,< 10,–,–,–
N#Cc1c(-c2ccccc2)nc(SCc2ccc(F)cc2)[nH]c1=O,< 10,22,26,21,18,14,4,2,"MIC (Micrococcus luteus [8]; IFO 3232, 24 h): 4 µg/mL; MIC (Escherichia coli [9]; IFO 3301, 24 h): 8 µg/mL"
N#Cc1c(Nc2ccc(C(F)(F)F)cc2)nc(SCc2ccc(Cl)cc2)nc1-c1ccccc1,< 10,15,17,13,< 10,< 10,–,–,–
N#Cc1c(Nc2ccccc2C(F)(F)F)nc(SCc2ccc(Cl)cc2)nc1-c1ccccc1,< 10,12,12,10,< 10,< 10,–,–,–
CC1(C)S[C@@H]2[C@H](NC(=O)[C@H](N)c3ccccc3)C(=O)N2[C@H]1C(=O)O.O.O.O [AMPICILLIN TRIHYDRATE],–,–,–,–,–,–,2,0.5,"zone of inhibition at 100 µg/disc (Staphylococcus aureus [1]; IFO 3060, 24 h, read-out: DIZ): 23 mm; zone of inhibition at 100 µg/disc (Bacillus subtilis [2]; IFO 3007, 24 h, read-out: DIZ): 21 mm; zone of inhibition at 100 µg/disc (Micrococcus luteus [3]; IFO 3232, 24 h, read-out: DIZ): 19 mm; zone of inhibition at 100 µg/disc (Escherichia coli [4]; IFO 3301, 24 h, read-out: DIZ): 17 mm; zone of inhibition at 100 µg/disc (Pseudomonas aeruginosa [5]; IFO 3448, 24 h, read-out: DIZ): 17 mm; MIC (Micrococcus luteus [8]; IFO 3232, 24 h): 2 µg/mL; MIC (Pseudomonas aeruginosa [10]; IFO 3448, 24 h): 2 µg/mL"
